Screening data (PubChem BioAssay)
Only some compounds are listed: those with a hit (about 3% of all), similar ones and a draw of the others.
HTR1E antagonist: 5-HT1E (human) receptor antagonism. inhibition, % at 6 µM. P28566. 65,000 tested, 0.99% active. CHO 5-HT1E Ga15 NFAT-bla reporter, FRET, antagonist;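 active = inhibition above a set limit, the mean inhibition across every tested compound plus 3 SD, cut at about 29% in these data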;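 also: signal is the 460 over 535 nm emission ratio of beta-lactamase substrate; 0% = agonist plus DMSO wells and 100% = wells without agonist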
5HT1a ag: activates the human 5-HT1a serotonin receptor; P08908; CHO 5-HT1a Ga15 NFAT-bla reporter, FRET ratio; 0% basal, 100% maximal reference agonist; activation, % at 10 µM; 65,000 tested, 0.56% active; AID 567;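 active = activation above the screen-wide mean activation plus 3 SD, cut at about 19% in these data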;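 also: 0% = DMSO wells and 100% = 5-CT at EC100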
Target sequence (P08908 whole entry, looked up): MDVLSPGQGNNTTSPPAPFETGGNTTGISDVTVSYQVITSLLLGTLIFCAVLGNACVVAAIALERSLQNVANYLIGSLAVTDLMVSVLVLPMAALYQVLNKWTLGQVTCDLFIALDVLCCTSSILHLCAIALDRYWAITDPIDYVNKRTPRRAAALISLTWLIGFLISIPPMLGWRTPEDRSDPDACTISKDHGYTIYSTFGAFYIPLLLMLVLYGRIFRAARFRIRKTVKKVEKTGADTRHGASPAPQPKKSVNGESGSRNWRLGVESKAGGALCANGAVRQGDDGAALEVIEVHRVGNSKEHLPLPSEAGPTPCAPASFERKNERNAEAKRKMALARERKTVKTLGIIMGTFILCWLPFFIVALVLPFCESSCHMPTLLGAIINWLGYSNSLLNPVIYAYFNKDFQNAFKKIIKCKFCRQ
S1P1 ag-PAM: agonists and agonism potentiators of human S1P1 receptor; S1P1 CRE-bla cells, forskolin, beta-lactamase FRET, potentiator mode; S1P1 agonist co-added at EC20, 2 nM; 100% = saturating reference agonist, 0% = basal; 56,000 tested, 0.57% active; activation, % at 9.5 µM; AID 449; P21453;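 active = activation above a cutoff set at the mean activation of all tested compounds plus 3 SD, cut at about 54% in these data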;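 also: forskolin at 4 µM as EC80 and the EC20 agonist is SEW2871; 100% = SEW2871 at its EC100 plus forskolin at EC80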
5-HT1A blocker: antagonists of human 5-HT1a serotonin receptor; inhibition, % at 10 µM; CHO 5-HT1a Ga15 NFAT-bla reporter, antagonist mode; 62,000 tested, 0.68% active;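 active = inhibition above the mean of all tested compounds plus 3 SD, cut at about 43% in these data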;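 also: receptor stimulated by 5-CT agonist at 100 nM near EC80; beta-lactamase reporter measured by ratiometric fluorescence of a cleavable substrate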
HTR1E agonist: 5-HT1E (human) receptor agonism; CHO 5-HT1E Ga15 NFAT-bla reporter, FRET; 0% DMSO wells, 100% control agonist wells; P28566; 65,000 tested, 0.69% active; AID 574; activation, % at 6 µM;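 active = activation above a set limit, the screen-wide mean activation plus 3 SD, cut at about 8.5% in these data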;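 also: 100% = positive control agonist at 1 µM giving full maximal response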
S1P3 agonist: S1P3 (human) receptor agonism; 60,000 tested, 0.1% active; S1P3 NFAT-BLA reporter cells, FRET ratio; relative to 1 µM S1P, basal subtracted; activation, % at 4.5 µM;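 active = activation above the screen-wide mean plus 3 SD, cut at about 4.5% in these data, passing the limit was not always enough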
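material = human S1P3 NFAT-BLA reporter CHO cells | schedule = 4 h compound at 37 °C, 2 h substrate at RT | measured by = fluorescent BLA substrate, ex 405 nm, em 460/535 nm ratio | controls = 1 µM S1P reference | replication = primary once, confirmation triplicate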
An asterisk follows results filed as active.

`O=C(CN1C(=O)NC2(CCCc3ccccc32)C1=O)N1CCc2ccccc2C1` (configuration not stated) gave HTR1E antagonist 5.2, 5HT1a ag -0.1, S1P1 ag-PAM 2.3, 5-HT1A blocker -3.5, HTR1E agonist 0.4 and S1P3 agonist -0.9.
Screening Cc1nc(C)c(C(=O)C2=C(O)C(=O)N(CCCn3ccnc3)C2c2ccc(Cl)cc2)s1 (configuration not stated) returned HTR1E antagonist 1.0, 5HT1a ag -4.1, S1P1 ag-PAM -5.8, 5-HT1A blocker -0.2, HTR1E agonist 0.4 and S1P3 agonist 0.1.
For CCOC(=O)CCS(=O)(=O)c1nc(-c2ccccc2)cc(C(F)(F)F)n1 the results were HTR1E antagonist 54.3*, 5HT1a ag -0.2, 5-HT1A blocker 86.3*, HTR1E agonist 1.4 and S1P3 agonist -1.3.
Cc1cccc(N2CCN(CC(=O)NCC3CCCCC3)CC2)c1C was read as HTR1E antagonist -14.0, 5HT1a ag 41.0*, S1P1 ag-PAM 2.4, 5-HT1A blocker 15.9, HTR1E agonist 1.1 and S1P3 agonist -0.2.
Cc1ccnc(NC(=O)CCC(=O)N(CC(=O)NC2CCCCC2)CC2CCCO2)c1 (configuration not stated) was read as HTR1E antagonist -2.1, 5HT1a ag 0.1, S1P1 ag-PAM 6.0, 5-HT1A blocker -0.9, HTR1E agonist -0.2 and S1P3 agonist -0.1.
Screening COc1ccc(NC(=O)C(NS(=O)(=O)c2ccc3c(c2)CCCN3C(C)=O)C(C)C)c(OC)c1 (configuration not stated) returned HTR1E antagonist -8.8, 5HT1a ag -3.9, S1P1 ag-PAM -0.8, 5-HT1A blocker -5.4, HTR1E agonist 16.6* and S1P3 agonist 0.3.
Screening COc1cccc(C2=NOC(C(=O)NCc3ccc(F)cc3)C2)c1 (configuration not stated) returned HTR1E antagonist 17.0, 5HT1a ag -3.8, S1P1 ag-PAM 3.5, 5-HT1A blocker 37.0, HTR1E agonist 0.8 and S1P3 agonist 0.1.
For COc1ccc(CCNC(=O)C2CCCN(Cc3nc(-c4ccccc4C)oc3C)C2)cc1OC (configuration not stated) the results were HTR1E antagonist -7.5, 5HT1a ag 33.1*, S1P1 ag-PAM -28.7, 5-HT1A blocker -3.4, HTR1E agonist 0.4 and S1P3 agonist 0.2.
Screening Cc1cc(NC(=O)CCCS(=O)(=O)c2nc(-c3cccs3)cc(C(F)(F)F)n2)no1 returned HTR1E antagonist 30.5*, 5HT1a ag -3.6, S1P1 ag-PAM 36.0, 5-HT1A blocker 97.7*, HTR1E agonist 0.9 and S1P3 agonist -1.5.
`COc1ccc(-c2nnc(-c3cccs3)o2)cc1OC` gave HTR1E antagonist -3.5, 5HT1a ag 1.8, S1P1 ag-PAM -18.9, 5-HT1A blocker -10.7, HTR1E agonist 1.9 and S1P3 agonist 0.1.
COc1cc(-c2nc(-c3cccc(C)c3)no2)cc(OC)c1OC was read as HTR1E antagonist -32.1, 5HT1a ag -2.8, S1P1 ag-PAM -17.6, 5-HT1A blocker -0.7, HTR1E agonist 0.3 and S1P3 agonist -1.0.
Oc1ccc(CNc2ccccc2F)c2cccnc12 was read as HTR1E antagonist -2.2, 5HT1a ag -3.1, S1P1 ag-PAM -0.5, 5-HT1A blocker -18.3, HTR1E agonist -0.3 and S1P3 agonist -3.0.
`COc1cccc(-c2nn(C)c3sc(C(=O)NCc4ccccn4)cc23)c1` gave HTR1E antagonist 42.0*, 5HT1a ag -1.2, S1P1 ag-PAM -14.2, 5-HT1A blocker 19.7, HTR1E agonist -1.0 and S1P3 agonist -1.1.
For Cn1nnnc1Sc1ncnc2scc(-c3ccc(F)cc3)c12 the results were HTR1E antagonist 47.6*, 5HT1a ag 0.5, S1P1 ag-PAM -4.0, 5-HT1A blocker 33.7, HTR1E agonist 0.2 and S1P3 agonist -0.9.
For COc1cccc(NC(=O)CSc2nc3c(c(-c4ccco4)c2C#N)CCCC3)c1 the results were HTR1E antagonist 0.1, 5HT1a ag -4.7, S1P1 ag-PAM 13.2, 5-HT1A blocker 1.0, HTR1E agonist -0.6 and S1P3 agonist 0.2.
Screening Cc1ccc(S(=O)(=O)N2CCN(c3nc(C)c4c(c3C#N)CC(C)(C)OC4)CC2)cc1 returned HTR1E antagonist 22.9, 5HT1a ag 1.6, S1P1 ag-PAM 7.7, HTR1E agonist 0.5 and S1P3 agonist -4.0.
